No end group written: not given here.
Assays:
PKN [1] = molecular target: T1, PKN (Homo sapiens, UniProt Q16512); details: cited from earlier work; for inhibition of kinase activity of PKN: ref [20]
[2] = tested on: interaction between Iα and the catalytic domain of PKN1; details: ref [24]; cited from earlier work
cellular membranes = details: ref [28]; cited from earlier work
[3] = tested on: androgen receptor-induced tumour cell proliferation; details: by inhibition of PKN1; ref [7]; cited from earlier work
human PKN1 [4] = molecular target: T2, human PKN1 (Homo sapiens, UniProt Q16512); assay: In vitro kinase assay, δpeptide substrate, PKN1 catalytic domain; assay type: biochemical; details: for inhibition of peptide kinase activity of PKN1: δpeptide substrate, various peptide concentrations, up to 50 μM, 30 °C, 5 min, pH 7.5, 40 μM ATP, representative of three independent experiments
[5] = tested on: catalytic domain of all isoforms of PKNs; details: ref [24], cited from earlier work
PKA = details: ref [24]; cited from earlier work
PKCδ = details: ref [24]; cited from earlier work
rat PKCα = assay: Phosphorylation of GST-tagged oligopeptides by PKCα; assay type: biochemical; details: GST-fused peptide substrate; 30 °C, 5 min
Summary of the method: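 GST-fused rat PKCα catalytic domain (332–end) was Sf9/baculovirus-expressed and purified. Reactions were stopped in boiled Laemmli buffer, run on 15% SDS/PAGE, and phosphorylation was read by radioactivity imaging.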

rat PKCδ = assay: Phosphorylation of GST-tagged oligopeptides by PKCδ; assay type: biochemical; details: GST-fused peptide substrate; 30 °C, 5 min
human PKN1 [6] = molecular target: T2, human PKN1; assay: Phosphorylation of GST-tagged oligopeptides by PKN1; assay type: biochemical; details: GST-fused peptide substrate; 30 °C, 5 min
PKN [7] = molecular target: T1, PKN; assay: In vitro kinase assay, PKN; assay type: biochemical; details: Supplementary Figure S4
Summary of the method: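 Catalytic domains of human PKN1 (543–end) and PKC isoforms were GST-fused, baculovirus/Sf9-expressed and affinity-purified. 10 ng kinase was incubated 5 min at 30 °C in 20 mM Tris/HCl pH 7.5, 4 mM MgCl2, 40 μM ATP, [γ-32P]ATP, 100 μM δpeptide (PKCδ 137–153, A147S) and BSA or GST, ± peptides. Reactions were read on P81 paper by Cherenkov counting; no-peptide activity = 100%.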

T1 sequence (Q16512 543-942 limits assumed): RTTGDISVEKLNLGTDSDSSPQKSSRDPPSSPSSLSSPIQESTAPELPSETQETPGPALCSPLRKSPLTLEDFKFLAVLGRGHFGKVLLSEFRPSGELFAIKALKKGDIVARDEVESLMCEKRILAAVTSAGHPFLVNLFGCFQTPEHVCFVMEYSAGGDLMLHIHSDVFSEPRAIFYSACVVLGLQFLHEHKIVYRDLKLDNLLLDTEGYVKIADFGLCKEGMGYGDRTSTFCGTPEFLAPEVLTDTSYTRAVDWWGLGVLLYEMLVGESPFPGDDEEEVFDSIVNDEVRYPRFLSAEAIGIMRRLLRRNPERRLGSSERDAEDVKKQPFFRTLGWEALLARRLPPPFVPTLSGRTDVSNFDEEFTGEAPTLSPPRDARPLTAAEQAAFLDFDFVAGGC
T2 sequence (Q16512 543-942 limits assumed): as above

CCCCC/C=C\C/C=C\C/C=C\C/C=C\CCCC(=O)O [Arachidonic acid, arachidonic acid]
activation of PKN in vitro (PKN [1]; ref [1]): activated | effect on interaction between Iα and catalytic domain of PKN1 [2]: directly interfere with the interaction | relief of autoinhibition of wild-type PKN1 by Iα [2]: relieve the catalytic activity of wild-type PKN1 from autoinhibition by Iα

CC1CNCCN1S(=O)(=O)c1cccc2cnccc12 (stereo not shown) [H-7]
inhibition of kinase activity of PKN (PKN [1]): potently inhibit

O=C(O)CCCc1ccc2ccc3cccc4ccc1c2c34 [Pyrenebutyrate, pyrenebutyrate]
ability of CPP-fused peptides to translocate across cellular membranes (cellular membranes): improve the ability of CPP-fused peptides to translocate across cellular membranes

Cn1cc(C2=C(c3cn(CCCSC(=N)N)c4ccccc34)C(=O)NC2=O)c2ccccc21 [Ro318220]
effect on androgen receptor-induced tumour cell proliferation [3]: blocks proliferation

CN(C)CCCn1cc(C2=C(c3c[nH]c4ccccc34)C(=O)NC2=O)c2ccccc21 [bisindolylmaleimide I]
inhibition of kinase activity of PKN (PKN [1]): potently inhibit

AEVTFRNPVIERIPRLRR
inhibition of peptide kinase activity of PKN1 (human PKN1 [4]): partially inhibited

His6-tagged Iα: His-tagged region comprising amino acid residues 455–511 of PKN1
inhibition of PKN kinase activity by His-tagged Iα ([5]; direct effects on the catalytic region): potently inhibited | inhibition of catalytic domain of all PKN isoforms [5]: inhibited | effect on PKA (PKA): no inhibitory effect | effect on PKCδ (PKCδ): no inhibitory effect

KRRKPSFRNP [NS1]
phosphorylation by PKCα (rat PKCα): efficiently phosphorylated | phosphorylation by PKCδ (rat PKCδ): efficiently phosphorylated

LSKVTSKCGS [tau320]
phosphorylation by PKN1 (human PKN1 [6]): efficiently phosphorylated | phosphorylation by PKCδ (rat PKCδ): efficiently phosphorylated

NERHEVQLDMEPQGCLV
inhibition of peptide kinase activity of PKN1 (human PKN1 [4]): did not inhibit

PRLRRQKKIFSKQQG [PRL]
Ki (human PKN1 [4]): 700 nM | effect on apparent Km for δpeptide (human PKN1 [4]; Michaelis–Menten fit, increasing PRL concentrations): increased the apparent Km

PRLRRQKKIFSKQQG-NH-CH2CH2-SH [PRL-SH]
selectivity for PKN over PKC in vitro (PKN [7]): selective inhibition of PKN

PVIERIPRLRRQKKI
inhibition of peptide kinase activity of PKN1 (human PKN1 [4]): partially inhibited

QKKIFSKQQGKAFQAARQMN
inhibition of peptide kinase activity of PKN1 (human PKN1 [4]): partially inhibited

Reference: PMC3755880 (The Biochemical journal, 2009)
